Calls of active or inactive are those of the source. No cut-off for these calls is given here.
How the values were obtained:
[1] = molecular target: T1, Transient receptor potential cation channel subfamily V member 2 (Rattus norvegicus, UniProt Q9WUD2); experiment: Antagonist activity at recombinant rat TRPV2 expressed in HEK293 cells assessed as inhibition of LPC-induced Ca2+ levels preincubated for 5 mins followed by agonist addition by Fuo-4-AM based spectrofluorimetry; format: cell-based
T1 sequence (Q9WUD2 whole entry): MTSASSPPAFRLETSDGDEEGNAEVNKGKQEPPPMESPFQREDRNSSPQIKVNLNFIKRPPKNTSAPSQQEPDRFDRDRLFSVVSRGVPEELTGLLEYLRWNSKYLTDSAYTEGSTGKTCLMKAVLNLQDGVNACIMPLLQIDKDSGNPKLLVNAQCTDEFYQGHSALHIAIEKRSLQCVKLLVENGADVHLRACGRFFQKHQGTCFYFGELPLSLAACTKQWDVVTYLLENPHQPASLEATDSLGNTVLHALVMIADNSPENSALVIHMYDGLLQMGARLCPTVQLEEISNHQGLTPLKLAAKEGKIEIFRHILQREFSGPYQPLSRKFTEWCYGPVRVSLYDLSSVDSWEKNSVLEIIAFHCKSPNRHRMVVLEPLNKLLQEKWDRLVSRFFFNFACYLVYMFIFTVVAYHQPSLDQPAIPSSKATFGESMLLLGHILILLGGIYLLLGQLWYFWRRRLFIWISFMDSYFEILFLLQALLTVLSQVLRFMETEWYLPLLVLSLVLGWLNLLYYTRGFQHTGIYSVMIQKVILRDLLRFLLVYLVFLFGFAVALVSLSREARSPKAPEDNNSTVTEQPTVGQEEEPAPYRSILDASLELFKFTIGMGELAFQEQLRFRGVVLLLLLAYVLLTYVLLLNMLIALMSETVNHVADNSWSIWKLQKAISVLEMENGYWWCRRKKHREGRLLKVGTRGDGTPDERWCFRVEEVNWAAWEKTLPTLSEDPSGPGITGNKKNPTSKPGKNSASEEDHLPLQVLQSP
How it was run: (§1)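 HEK-293 cells heterologously expressing rat TRPV2, fluorometric intracellular Ca2+ assay. Cells are preincubated 5 min with varying test concentrations, then challenged with LPC (3 µM) or CBD (2 µM). Inhibition of the agonist-evoked [Ca2+]i rise gives IC50 (µM).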

[2] = molecular target: T1, Transient receptor potential cation channel subfamily V member 2; experiment: Antagonist activity at recombinant rat TRPV2 expressed in HEK293 cells assessed as inhibition of CBD-induced Ca2+ levels preincubated for 5 mins followed by agonist addition by Fuo-4-AM based spectrofluorimetry; format: cell-based; how it was run: as §1
[3] = molecular target: T2, Transient receptor potential cation channel subfamily V member 2 (Rattus norvegicus) (UniProt Q9WUD2); experiment: Non-competitive antagonist activity at recombinant rat TRPV2 expressed in HEK293 cells assessed as inhibition of LPC-induced Ca2+ levels preincubated for 5 mins followed by agonist addition by Fuo-4-AM dependent spectrofluorimetry based Schild analysis; format: cell-based
T2 sequence (whole entry): T1 sequence (Q9WUD2 whole entry)
How it was run: (§2)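 Schild analysis in rat TRPV2-HEK-293 cells by fluorometric Ca2+ assay. Full LPC or CBD concentration–response curves are run at increasing antagonist concentrations. Each agonist concentration is expressed as percent of its effect at 2x10-4 M without antagonist.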

[4] = molecular target: T2, Transient receptor potential cation channel subfamily V member 2 (Rattus norvegicus); experiment: Non-competitive antagonist activity at recombinant rat TRPV2 expressed in HEK293 cells assessed as inhibition of CBD-induced Ca2+ levels preincubated for 5 mins followed by agonist addition by Fuo-4-AM dependent spectrofluorimetry based Schild analysis; format: cell-based; how it was run: as §2
[5] = molecular target: Transient receptor potential cation channel subfamily V member 1 (Homo sapiens, UniProt Q8NER1); experiment: Agonist activity at recombinant human TRPV1 expressed in HEK293 cells assessed as induction of Ca2+ levels by Fuo-4-AM based spectrofluorimetry
Transient receptor potential cation channel subfamily V member 1, sequence (Q8NER1 whole entry): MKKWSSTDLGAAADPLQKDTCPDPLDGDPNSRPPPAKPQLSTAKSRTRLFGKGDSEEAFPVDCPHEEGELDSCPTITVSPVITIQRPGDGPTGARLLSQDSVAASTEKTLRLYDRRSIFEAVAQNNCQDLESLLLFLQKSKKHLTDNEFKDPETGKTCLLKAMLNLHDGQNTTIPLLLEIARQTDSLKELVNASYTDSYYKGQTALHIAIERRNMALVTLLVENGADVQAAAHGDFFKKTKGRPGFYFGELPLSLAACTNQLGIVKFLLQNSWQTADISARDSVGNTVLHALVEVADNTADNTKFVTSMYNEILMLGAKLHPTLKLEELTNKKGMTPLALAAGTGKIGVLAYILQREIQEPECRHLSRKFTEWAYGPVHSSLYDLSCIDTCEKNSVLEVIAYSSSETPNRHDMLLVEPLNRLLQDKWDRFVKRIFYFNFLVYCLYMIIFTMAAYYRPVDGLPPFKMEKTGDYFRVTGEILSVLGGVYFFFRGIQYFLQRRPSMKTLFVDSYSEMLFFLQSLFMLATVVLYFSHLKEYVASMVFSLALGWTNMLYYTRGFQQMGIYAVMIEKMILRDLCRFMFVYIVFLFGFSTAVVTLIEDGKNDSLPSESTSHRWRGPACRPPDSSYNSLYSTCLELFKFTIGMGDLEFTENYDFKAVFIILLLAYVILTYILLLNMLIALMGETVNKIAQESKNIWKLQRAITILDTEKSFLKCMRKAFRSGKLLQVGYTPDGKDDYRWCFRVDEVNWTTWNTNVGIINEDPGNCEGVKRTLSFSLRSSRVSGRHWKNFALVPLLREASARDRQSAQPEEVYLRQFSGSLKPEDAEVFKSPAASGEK

SMILES | IC50 [1] | IC50 [2] | inhibition [3] | inhibition [4] | EC50 [5]
CCCCCCCC/C=C\CCCCCCCC(=O)N/N=C/c1ccc(O)c(OC)c1 | 120 nM | 3000 nM | – | – | –
CCCCCCCC/C=C\CCCCCCCC(=O)NCc1ccc(O)c(OC)c1 [OLVANIL] | 160 nM | 1700 nM | Active | Active | –
CCCCCCC(=O)CC(O)CCCCCCCCC(=O)NCc1ccc(O)c(OC)c1 (configuration not stated) | > 10000 nM | > 10000 nM | – | – | –
CCCCCCCC/C=C\CCCCCCCCCCCC(=O)NCc1ccc(O)c(OC)c1 | 490 nM | 1500 nM | – | – | –
CCCCCC[C@@H](O)C/C=C\CCCCCCCCSCCC(=O)NCc1ccc(O)c(OC)c1 | > 10000 nM | – | – | – | –
CCCCCCCC/C=C\CCCCCCCC(N)=O [OLEAMIDE] | 2100 nM | 2100 nM | – | – | –
CCCCC/C=C\C/C=C\CCCCCCCCCCCC(=O)NCc1ccc(O)c(OC)c1 | 820 nM | 1800 nM | – | – | –
CCCCCCCCCCCCCCCCCCCC(=O)NCc1ccc(O)c(OC)c1 | 3100 nM | > 10000 nM | – | – | –
CCCCCCCCCCCCCCCCCC(=O)NCCO [N-(2-HYDROXYETHYL)STEARAMIDE] | > 10000 nM | > 10000 nM | – | – | –
CCCCCCCCCCCCCCCCCC(=O)NCc1ccc(O)c(OC)c1 | > 10000 nM | > 10000 nM | – | – | –
CCCCCCCCCCCCCCCC(=O)N/N=C/c1ccc(O)c(OC)c1 | 280 nM | 6000 nM | – | – | –
CCCCC/C=C\C/C=C\C/C=C\C/C=C\CCCC(=O)NCCO [ANANDAMIDE] | 8600 nM | 960 nM | – | – | –
CCCCCCCCCCCCCCCCCC(N)=O [OCTADECANOIC ACID AMIDE] | > 10000 nM | > 10000 nM | – | – | –
CCCCCCCC/C=C\CCCCCCCC[Se]CCC(=O)NCc1ccc(O)c(OC)c1 | 1800 nM | 3200 nM | – | – | –
CCCCCCCCCCCCCCCC[Se]C[C@H](N)C(=O)NCc1ccc(O)c(OC)c1 | 1200 nM | – | – | – | –
CCCCCCCCCCCCCCCC[Se]CCC(=O)NCc1ccc(O)c(OC)c1 | 4300 nM | – | – | – | –
CCCCC/C=C\C/C=C\CCCCCCCCSCCC(=O)NCc1ccc(O)c(OC)c1 | 1400 nM | 2800 nM | – | – | –
CCCCC/C=C\C/C=C\CCCCCCCC[Se]CCC(=O)NCc1ccc(O)c(OC)c1 | 1400 nM | 2300 nM | – | – | –
CCCCCCCC/C=C\CCCCCCCC[Se]C[C@H](N)C(=O)NCc1ccc(O)c(OC)c1 | 1700 nM | 980 nM | Active | Active | –
CCCCCCCCCCCCCCCCSCCC(=O)NCc1ccc(O)c(OC)c1 | 3800 nM | – | – | – | –
CCCCCC[C@H](C/C=C\CCCCCCCC[Se]CCC(=O)NCc1ccc(O)c(OC)c1)OC(=O)Cc1ccccc1 | > 10000 nM | 2300 nM | – | – | –
CC/C=C\C/C=C\C/C=C\C/C=C\C/C=C\CCCC(=O)NCCO | > 10000 nM | 2300 nM | – | – | –
CCCCCC[C@@H](O)C/C=C\CCCCCCCC[Se]CCC(=O)NCc1ccc(O)c(OC)c1 | > 10000 nM | 1400 nM | – | Active | –
CC/C=C\C/C=C\C/C=C\C/C=C\C/C=C\C/C=C\CCC(=O)NCCO | > 10000 nM | 1630 nM | – | – | –
CCCCCCCC/C=C\CCCCCCCCCCCC(=O)O [ERUCIC ACID] | > 10000 nM | > 10000 nM | – | – | –
CCCCCCCCCCCCCCCC(=O)NCCO [PALMIDROL] | > 10000 nM | > 10000 nM | – | – | –

SMILES | IC50 [1] | IC50 [2] | inhibition [3] | inhibition [4] | EC50 [5]
CCCCCCC(=O)C/C=C/CCCCCCCC(=O)NCc1ccc(O)c(OC)c1 | > 10000 nM | 4400 nM | – | – | –
CCCCCCCC/C=C\CCCCCCCCSCCC(=O)NCc1ccc(O)c(OC)c1 | 2500 nM | – | – | – | –
CCCCCC[C@H](C/C=C\CCCCCCCCSCCC(=O)NCc1ccc(O)c(OC)c1)OC(=O)Cc1ccccc1 | > 10000 nM | – | – | – | –
CCCCCCCCCCCCCCCCSC[C@H](N)C(=O)NCc1ccc(O)c(OC)c1 | 1400 nM | – | – | – | –
CCCCCCCCCCCCCCCCCCCC(N)=O | > 10000 nM | > 10000 nM | – | – | –
CCCCCCCCCCCCCCCCCCCC(=O)NCCO | > 10000 nM | > 10000 nM | – | – | –
CCCCC/C=C\C/C=C\CCCCCCCCCCCC(=O)O | > 10000 nM | > 10000 nM | – | – | –
CCCCCCCCCCCCCCCC(N)=O [PALMITAMIDE] | > 10000 nM | > 10000 nM | – | – | –
CCCCCCCC/C=C\CCCCCCCCSC[C@H](N)C(=O)NCc1ccc(O)c(OC)c1 | 1900 nM | – | – | – | –
CCCCCCCCCCCCCCCCOC(=O)CSC[C@H](N)C(=O)NCc1ccc(O)c(OC)c1 | 1400 nM | – | – | – | –
CCCCCCCCCCCCCCCCCCCC(=O)O [ARACHIDIC ACID] | > 10000 nM | > 10000 nM | – | – | –
CCCCC/C=C\C/C=C\CCCCCCCC(=O)NCc1ccc(O)c(OC)c1 | 2600 nM | 2100 nM | – | – | –
CCCCCCCC/C=C\CCCCCCCCCCCC(N)=O | 670 nM | 7100 nM | – | – | –
CCCCCCCCCCCCCCCC(=O)NCc1ccc(O)c(OC)c1 | > 10000 nM | > 10000 nM | – | – | –
CCCCCCCC/C=C\CCCCCCCC(=O)NCCO [OLEOYLETHANOLAMIDE] | 1800 nM | 5400 nM | – | – | –
CCCCC/C=C\C/C=C\CCCCCCCC(N)=O | 2200 nM | 1200 nM | – | – | –
CCCCCCCC/C=C\CCCCCCCC(=O)O [OLEIC ACID] | > 10000 nM | > 10000 nM | – | – | –
CCCCCCCC/C=C\CCCCCCCCCCCC(=O)NCCO | 740 nM | > 10000 nM | Active | – | –
CCCCCC[C@@H](O)C/C=C/CCCCCCCC(=O)NCc1ccc(O)c(OC)c1 | > 10000 nM | 7500 nM | – | – | –
NCCOB(c1ccccc1)c1ccccc1 | – | – | – | – | 129000 nM
CCCCCC/C=C\CCCCCCCC(=O)NCCO | 3500 nM | 1700 nM | – | – | –
CCCCC/C=C\C/C=C\CCCCCCCC(=O)NCCO [LINOLEOYLETHANOLAMIDE] | 1400 nM | 650 nM | – | – | –
CCCCC/C=C\C/C=C\C/C=C\C/C=C\CCCC(=O)O [ARACHIDONIC ACID] | > 10000 nM | > 10000 nM | – | – | –
CCCCCCCCCCCCCCCC(=O)O [PALMITIC ACID] | > 10000 nM | > 10000 nM | – | – | –
CCCCCCCCCCCCCCCCOC(=O)CSCCC(=O)NCc1ccc(O)c(OC)c1 | > 10000 nM | – | – | – | –

From ChEMBL document CHEMBL4229558, “Elongation of the Hydrophobic Chain as a Molecular Switch: Discovery of Capsaicin Derivatives and Endogenous Lipids as Potent Transient Receptor Potential Vanilloid Channel 2 Antagonists” (J Med Chem, 2018)
